Assay results published in publication PMC10965878 (Infectious Diseases and Therapy, 2024).
Values joined by “and” are separate entries in the source; they are usually repeats but may differ in a detail not shown here. Equal values may be shown once. Read-outs that look alike come from different tables or passages of the source.

What was measured:
[1] = 750 mg once followed by 250 mg once daily for 4 days (750/250 mg); cited from earlier work
[2] = test system: multidrug and toxin extrusion (MATE) 1; settings: in vitro; cited from earlier work
[3] = test system: plasma protein; test: Unbound fraction in plasma; type: in vivo; settings: human, oral, 375 mg, protein binding rate (= [1 − unbound fraction] × 100), humans
[4] = test system: plasma protein; settings: mice; cited from earlier work
[5] = test system: organic cation transporter (OCT) 2; settings: in vitro; cited from earlier work
[6] = Safety assessment: treatment-emergent adverse events; type: in vivo, human; settings: single oral 375 mg
In short: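 Open-label, nonrandomized, parallel-group Phase 1 study in adults with mild, moderate or severe renal impairment (severe excluded if hemodialysis-dependent) and normal renal function. Normal-function controls were matched to moderate-impairment participants by sex, age (± 5 years) and BMI (± 10%). Each received a single oral 375 mg dose as three 125-mg tablets. TEAEs were recorded for nature, frequency and severity, and coded by MedDRA v25.0 System Organ Class/Preferred Term in all treated participants.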

[7] = test system: plasma protein; settings: hamsters; cited from earlier work
[8] = test system: MATE-2K; settings: in vitro; cited from earlier work
[9] = for AUC0–last GLS mean ratio / t1/2,z GLS mean ratio / Ae (cumulative amount excreted unchanged in urine) / CL/F / Feu (fraction of dose excreted unchanged into urine): single oral 375 mg; for Ae (cumulative amount excreted unchanged in urine) / CL/F / Feu (fraction of dose excreted unchanged into urine): geometric mean (CV%)
[10] = mild impairment/normal function
[11] = moderate impairment/normal function
[12] = severe impairment/normal function

Cn1cnc(Cn2c(=O)[nH]/c(=N\c3cc4cn(C)nc4cc3Cl)n(Cc3cc(F)c(F)cc3F)c2=O)n1 [ensitrelvir]
tolerability [1]: demonstrated tolerability
substrate for MATE1 [2]: not a substrate
fraction unbound [3]: 0.983 to 0.988
protein binding rate [4]: 97.6%
substrate for OCT2 [5]: not a substrate
Any treatment-related TEAE ([6]; mild renal impairment (N = 8)): 1 (12.5) n (%)
Any treatment-related TEAE ([6]; moderate renal impairment (N = 8)): 1 (12.5) n (%)
severity category of all TEAEs and treatment-related TEAEs ([6]; all groups): mild or moderate
protein binding rate [7]: 98.3%
substrate for MATE-2K [8]: not a substrate
AUC0–last GLS mean ratio [9, 10]: 1.4303
t1/2,z GLS mean ratio [9, 10]: 1.19 and 1.1855
Ae (cumulative amount excreted unchanged in urine) ([9]; mild renal impairment): 45.7 (44.7) mg
CL/F ([9]; mild renal impairment): 0.262 (20.8) L/h
Feu (fraction of dose excreted unchanged into urine) ([9]; mild renal impairment): 12.2 (44.7) %
AUC0–last GLS mean ratio [9, 11]: 1.4780
t1/2,z GLS mean ratio [9, 11]: 1.24 and 1.2434
Ae (cumulative amount excreted unchanged in urine) ([9]; moderate renal impairment): 58.6 (20.6) mg
CL/F ([9]; moderate renal impairment): 0.253 (26.0) L/h
Feu (fraction of dose excreted unchanged into urine) ([9]; moderate renal impairment): 15.6 (20.6) %
Ae (cumulative amount excreted unchanged in urine) ([9]; normal renal function): 54.8 (29.5) mg
CL/F ([9]; normal renal function): 0.376 (26.0) L/h
Feu (fraction of dose excreted unchanged into urine) ([9]; normal renal function): 14.6 (29.5) %
increased AUC level with renal impairment ([9]; renal impairment vs normal renal function): < 2 fold
AUC0–last GLS mean ratio [9, 12]: 1.5475
t1/2,z GLS mean ratio [9, 12]: 1.61 and 1.6072
Ae (cumulative amount excreted unchanged in urine) ([9]; severe renal impairment): 49.2 (26.5) mg
CL/F ([9]; severe renal impairment): 0.235 (26.1) L/h
Feu (fraction of dose excreted unchanged into urine) ([9]; severe renal impairment): 13.1 (26.5) %
